Experimental data taken from ChEMBL document CHEMBL4196141, “Improved Antibacterial Activity of the Marine Peptide N6 against Intracellular Salmonella Typhimurium by Conjugating with the Cell-Penetrating Peptide Tat11 via a Cleavable Linker” (J Med Chem, 2018).
In brackets after ≈: the same amount, converted by molar mass. Activity calls are given as the source filed them. No cut-off for these calls is given here.

Tests used:
Salmonella typhimurium [1] = experiment: Antibacterial activity against Salmonella typhimurium ATCC 14028 using 1 hr cathepsin B pre-treated compound followed by incubation for 16 to 18 hrs at pH 5 by broth microdilution method; type: functional, Salmonella enterica subsp. enterica serovar Typhimurium; conditions: Salmonella enterica
In short: (§1)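 Cathepsin B (bovine spleen, 10 µg/mL) was added for 1 h at 37 °C, and the reaction was stopped with 9 volumes of MHB. MIC was then run by broth microdilution (5 × 10^5 CFU/mL, 16–18 h, 37 °C) in medium adjusted to pH 5.0.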

Salmonella typhimurium [2] = experiment: Antibacterial activity against Salmonella typhimurium ATCC 14028 infected in ICR mouse model of peritonitis assessed as reduction colony forming units in intracellular fluids at 1 umol/kg, ip dosed at 2 hrs post infection and measured after 10 hrs post dose; type: functional, Salmonella enterica subsp. enterica serovar Typhimurium
In short: (§2)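 Six-week-old female ICR mice (six per group) received ip S. Typhimurium ATCC14028 (5 × 10^5 CFU, 0.5 mL). Peptide was given ip 2 h post-infection and mice were killed 10 h after treatment. Peritoneum was lavaged with 5 mL ice-cold PBS and total CFU counted. For intracellular CFU, pelleted cells were treated with 100 µg/mL gentamicin for 1 h at 37 °C, washed, lysed and plated. PBS served as negative control, ciprofloxacin as positive.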

Salmonella typhimurium [3] = experiment: Antibacterial activity against Salmonella typhimurium ATCC 14028 infected in ICR mouse model of peritonitis assessed as reduction colony forming units in spleen at 1 to 2 umol/kg, ip dosed at 2 hrs post infection and measured after 10 hrs post dose relative to marine peptide N6; type: functional, Salmonella enterica subsp. enterica serovar Typhimurium; parameters: scale not given: the % may be the effect or the level left
In short: (§3)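 Female ICR mice, six weeks old (six per group), were infected ip with S. Typhimurium ATCC14028 (5 × 10^5 CFU, 0.5 mL). Peptide was given ip at 1, 1.5 or 2 µmol/kg 2 h post-infection. Mice were killed 10 h after treatment, and kidneys and spleens were homogenized in sterile PBS for CFU counts of translocated bacteria. PBS-treated mice served as negative control, ciprofloxacin-treated mice as positive.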

[4] = Induction of hemolysis in mouse RBC at 100 uM incubated for 1 hrs at 37 degC; type: cell-based, Erythrocyte; conditions: red blood cells (erythrocytes), read-out: Activity
In short: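 Fresh mouse erythrocytes were washed three times in 0.9% NaCl, and an 8% suspension was incubated with peptide (2-fold dilutions, 100 to 0.3125 µM) for 1 h at 37 °C. Released hemoglobin was read at 540 nm. 1% Triton X-100 defined 100% lysis; polymyxin served as positive control and NaCl as negative.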

Salmonella typhimurium [5] = experiment: Bactericidal activity against 2 hrs-gentamicin pre-exposed Salmonella typhimurium ATCC 14028 assessed as reduction colony forming units at 20 uM incubated for 10 hrs; type: functional, Salmonella enterica subsp. enterica serovar Typhimurium
In short: (§4)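 Macrophage protection assay. RAW264.7 cells (5 × 10^4/well, 24 h) were infected with S. Typhimurium ATCC14028 at MOI 10 for 1 h in DMEM/10% FBS, exposed to 100 µg/mL gentamicin for 2 h at 37 °C, and PBS-washed. Peptides in DMEM/10% FBS were added for 10 h. Cells were lysed with 0.1% Triton X-100 and CFU plated; log10 CFU reduction versus untreated cells. Three replicates; two independent experiments; one-way ANOVA with Tukey.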

Salmonella typhimurium [6] = experiment: Bactericidal activity against 2 hrs-gentamicin pre-exposed Salmonella typhimurium ATCC 14028 assessed as reduction colony forming units at 50 uM incubated for 10 hrs; type: functional, Salmonella enterica subsp. enterica serovar Typhimurium; in short: as §4
Salmonella typhimurium [7] = experiment: Antibacterial activity against Salmonella typhimurium ATCC 14028 infected in ICR mouse model of peritonitis assessed as reduction colony forming units in kidney at 1 to 2 umol/kg, ip dosed at 2 hrs post infection and measured after 10 hrs post dose relative to marine peptide N6; type: functional, Salmonella enterica subsp. enterica serovar Typhimurium; parameters: scale not given: the % may be the effect or the level left; in short: as §3
Salmonella typhimurium [8] = experiment: Bactericidal activity against 2 hrs-gentamicin pre-exposed Salmonella typhimurium ATCC 14028 assessed as reduction colony forming units at 50 uM incubated for 10 hrs relative to marine peptide N6; type: functional, Salmonella enterica subsp. enterica serovar Typhimurium; parameters: scale not given: the % may be the effect or the level left; in short: as §4
Salmonella typhimurium [9] = experiment: Bactericidal activity against 2 hrs-gentamicin pre-exposed Salmonella typhimurium ATCC 14028 assessed as reduction colony forming units at 10 uM measured within 9 hrs; type: functional, organism-based; conditions: Salmonella enterica subsp. enterica serovar Typhimurium
In short: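 RAW264.7 cells in DMEM/10% FBS were infected with S. Typhimurium ATCC14028 at MOI 10 for 1 h, then given 100 µg/mL gentamicin for 2 h at 37 °C and washed. Cells were treated with 10 µM agent for 1, 3, 6, 9 and 12 h, lysed with 0.1% Triton X-100, and surviving intracellular bacteria were serially diluted and plated for CFU.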

Salmonella typhimurium [10] = experiment: Antibacterial activity against Salmonella typhimurium ATCC 14028 assessed as time duration for reduction in growth using cathepsin B pre-treated compound at 1 to 2 MIC incubated for 1 to 24 hrs by time kill assay; type: functional, Salmonella enterica subsp. enterica serovar Typhimurium
In short: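 Time-kill of cathepsin B-pretreated peptide (1 h, 37 °C, pH 5 buffer). Mid-log S. Typhimurium at 10^5 CFU/mL was exposed to 1× and 2× MIC at 37 °C with shaking at 250 rpm. Samples were taken every 2 h, serially diluted and plate-counted. N6 and ciprofloxacin served as controls.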

[11] = Cytotoxicity in mouse RAW264.7 assessed as cell survival at 100 uM incubated for 8 hrs by MTT assay; type: cell-based; conditions: RAW264.7 cells, read-out: Survival
In short: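 RAW264.7 cells seeded at 2.5 × 10^4 cells/well, cultured 24 h, then exposed for 8 h to 2-fold dilutions from 100 to 0.625 µM. MTT at 5 mg/mL added for 4 h, formazan dissolved in DMSO, absorbance read at 570 nm. Untreated cells served as control. Samples run in triplicate.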

Salmonella typhimurium [12] = experiment: Antibacterial activity against Salmonella typhimurium ATCC 14028 infected in ICR mouse model of peritonitis assessed as mouse survival at 1.5 umol/kg, ip dosed at 0.5 and 8 hrs post infection and measured daily for 7 days
Salmonella typhimurium [13] = experiment: Antibacterial activity against Salmonella typhimurium ATCC 14028 infected in ICR mouse model of peritonitis assessed as reduction colony forming units in total peritoneal fluids at 1 umol/kg, ip dosed at 2 hrs post infection and measured after 10 hrs post dose; type: functional, Salmonella enterica subsp. enterica serovar Typhimurium; in short: as §2
Salmonella typhimurium [14] = experiment: Bactericidal activity against 2 hrs-gentamicin pre-exposed Salmonella typhimurium ATCC 14028 assessed as reduction colony forming units at 20 uM incubated for 10 hrs relative to marine peptide N6; type: functional, Salmonella enterica subsp. enterica serovar Typhimurium; parameters: scale not given: the % may be the effect or the level left; in short: as §4
Salmonella typhimurium [15] = experiment: Antibacterial activity against Salmonella typhimurium ATCC 14028 using 1 hr cathepsin B pre-treated compound at pH 5 incubated for 16 to 18 hrs at by broth microdilution method; type: functional, Salmonella enterica subsp. enterica serovar Typhimurium; conditions: Salmonella enterica; in short: as §1
Salmonella typhimurium [16] = experiment: Antibacterial activity against Salmonella typhimurium ATCC 14028 incubated for 16 to 18 hrs at pH 7.2 by broth microdilution method; type: functional, Salmonella enterica subsp. enterica serovar Typhimurium; conditions: Salmonella enterica
In short: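 Broth microdilution in MH broth. S. Typhimurium ATCC14028 was grown overnight at 37 °C to semi-log phase, pelleted, and diluted to OD600 0.01; final inoculum was 5 × 10^5 CFU/mL. Plates were incubated 16–18 h at 37 °C. MIC is the lowest peptide concentration with no visible growth. Data are in duplicate from at least two independent experiments.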

Salmonella typhimurium [17] = experiment: Antibacterial activity against Salmonella typhimurium ATCC 14028 infected in ICR mouse model of peritonitis assessed as mouse survival at 1 umol/kg, ip dosed at 0.5 and 8 hrs post infection and measured daily for 7 days
[18] = Drug internalization in mouse RAW264.7 using FITC-labeled compound at 2 uM pre-incubated for 1 hr with tubulin polymerization inhibitor nocodazole followed by compound addition and subsequent incubation for 2 hrs by flow cytometry; type: ADME, cell-based; conditions: raw264.7, 2 h
In short: (§5)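 RAW264.7 cells were pretreated 1 h at 37 °C with 3 mM amiloride, 20 µM nocodazole, 6 µg/mL chlorpromazine or 5 mM MβCD. FITC-labeled peptide was then added for 2 h at 37 °C. Extracellular fluorescence was quenched with 0.4% Trypan blue and intracellular fluorescence read by flow cytometry against an untreated control.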

[19] = Drug internalization in mouse RAW264.7 using FITC-labeled compound at 2 uM pre-incubated for 1 hr with clathrin-mediated endocytosis inhibitor chlorpromazine followed by compound addition and subsequent incubation for 2 hrs by flow cytometry; type: ADME, cell-based; conditions: raw264.7, 2 h; in short: as §5
[20] = Drug internalization in mouse RAW264.7 using FITC-labeled compound at 2 uM pre-incubated for 1 hr with macropinocytosis inhibitor amiloride followed by compound addition and subsequent incubation for 2 hrs by flow cytometry; type: ADME, cell-based; conditions: raw264.7, 2 h; in short: as §5
[21] = Drug internalization in mouse RAW264.7 using FITC-labeled compound at 2 uM pre-incubated for 1 hr with lipid rafts disruptor methyl-beta-cyclodextrin followed by compound addition and subsequent incubation for 2 hrs by flow cytometry; type: ADME, cell-based; conditions: raw264.7, 2 h; in short: as §5
[22] = Drug internalization in mouse RAW264.7 using FITC-labeled compound at 2 uM incubated for 2 hrs at 4 degC by flow cytometry; type: ADME, cell-based; conditions: raw264.7, 2 h
[23] = Drug localisation in cytosol of mouse RAW264.7 using FITC-labeled compound at 5 uM incubated for 2 hrs by confocal microscopy; type: ADME, cell-based
In short: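 RAW264.7 cells were plated for 18 h at 37 °C, then given 5 µM FITC or FITC-labeled peptide for 2 h. Nuclei were stained with Hoechst 33342 and membranes with FM 4-64 (each 5 µg/mL) for 30 min at 37 °C. Cells were PBS-washed and imaged by confocal fluorescence microscopy.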

CC(C)[C@H](NC(=O)CCCCCN1C(=O)CC(SC[C@H](N)C(=O)N[C@@H](Cc2ccc(O)cc2)C(=O)NCC(=O)N[C@@H](CCCNC(=N)N)C(=O)N[C@@H](CCCCN)C(=O)N[C@@H](CCCCN)C(=O)N[C@@H](CCCNC(=N)N)C(=O)N[C@@H](CCCNC(=N)N)C(=O)N[C@@H](CCC(N)=O)C(=O)N[C@@H](CCCNC(=N)N)C(=O)N[C@@H](CCCNC(=N)N)C(=O)N[C@@H](CCCNC(=N)N)C(=O)O)C1=O)C(=O)N[C@@H](CCCNC(N)=O)C(=O)Nc1ccc(COC(=O)NCC(=O)N[C@@H](Cc2ccccc2)C(=O)N[C@@H](C)C(=O)N[C@@H](Cc2c[nH]c3ccccc23)C(=O)N[C@@H](CC(N)=O)C(=O)N[C@H](C(=O)N[C@H]2CSSC[C@@H](C(=O)N[C@@H](Cc3cnc[nH]3)C(=O)N[C@@H](CCCNC(=N)N)C(=O)N[C@@H](CCCNC(=N)N)C(=O)N[C@@H](C)C(=O)N[C@@H](CC(N)=O)C(N)=O)NC(=O)[C@H](C(C)C)NC(=O)[C@H](CCCNC(=N)N)NC(=O)[C@H](C(C)C)NC(=O)CNC(=O)[C@H](CC(N)=O)NC(=O)[C@H](CCCNC(=N)N)NC(=O)[C@H](Cc3ccc(O)cc3)NC(=O)[C@H](C(C)C)NC2=O)C(C)C)cc1 (some centres undefined)
MIC (Salmonella typhimurium [1]): 3.4 µM (≈ 16.1 µg/mL)
Activity (Salmonella typhimurium [2]): 2.04 log10CFU
Activity (Salmonella typhimurium [3]): 241%
hemolysis at 1 h, 100 µM [4]: 4.6%
Activity (Salmonella typhimurium [5]): 2.54 log10CFU
Activity (Salmonella typhimurium [6]): 3.29 log10CFU
Activity (Salmonella typhimurium [7]): 241%
Activity (Salmonella typhimurium [8]): 98.6%
Activity (Salmonella typhimurium [9]): Active
Time (Salmonella typhimurium [10]): <=2 hr
viability at 8 h, 100 µM [11]: 64.3%
Activity (Salmonella typhimurium [12]): 100%
Activity (Salmonella typhimurium [13]): 3.46 log10CFU
Activity (Salmonella typhimurium [14]): 98.9%
MIC (Salmonella typhimurium [15]): 1.7 µM (≈ 8.05 µg/mL)
MIC (Salmonella typhimurium [16]): 13.6 µM (≈ 64.4 µg/mL)
Activity (Salmonella typhimurium [17]): 83.3%

N=C(N)NCCC[C@H](NC(=O)[C@H](CCCNC(=N)N)NC(=O)[C@H](CCCNC(=N)N)NC(=O)[C@H](CCC(N)=O)NC(=O)[C@H](CCCNC(=N)N)NC(=O)[C@H](CCCNC(=N)N)NC(=O)[C@H](CCCCN)NC(=O)[C@H](CCCCN)NC(=O)[C@H](CCCNC(=N)N)NC(=O)CNC(=O)[C@@H](N)Cc1ccc(O)cc1)C(=O)O
Drug uptake [18]: Active
Drug uptake [19]: Not Active
Drug uptake [20]: Not Active
Drug uptake [21]: Not Active
Drug uptake [22]: Not Active
MIC (Salmonella typhimurium [16]): > 82.1 µM
Drug uptake [23]: Active
